# TRPN1 ag = zebrafish TRPN1 (NompC) channel agonism; 220,000 compounds, 0.18% hits; AID 1424; HEK293 zebrafish TRPN1-YFP, Fluo-8 calcium fluorescence; 100% = response to 87 µM carbachol; activation, % at 3 µM;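 active = activation above its plate's cutoff, the mean activation of test wells on that plate plus 3 SD, cut at about 19% in these data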;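 also: 0% = DMSO alone and 100% = 87 µM carbachol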
#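 Material: zebrafish TRPN1-YFP in HEK293 cells. Doses: one dose of 3 µM, 0.3% DMSO. Incubation: dye 1 h 37 °C plus 30 min RT. Measured by: intracellular calcium fluorescence with Fluo-8.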
# CRFBP-R2 agonist = agonists of human CRF-binding protein/CRF-R2 receptor complex. activation, % at 13.2 µM. 350,000 compounds, 0.46% hits. HEK293 CRF-R2/CRF-BP, calcium dye fluorescence (FLIPR); percent of saturating CRF peptide response;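 active = activation of at least 50%, plus an integration ratio under a set limit after plate pattern correction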;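 also: plate controls were neutral control wells without compound for no effect and CRF at EC100 for full effect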
# V1R ag counter = activates human V1a receptor in oxytocin agonist counter-screen | P37288 | CHO-V1R cells, Fluo-8 calcium fluorescence, agonist mode; 0% DMSO, 100% 3 nM vasopressin | activation, % at 3 µM | 320,000 compounds, 0.25% hits | AID 2797;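 active = activation above the mean activation of all tested compounds plus 3 SD, per screening run, cut at about 20% in these data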;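 also: signal is peak over basal fluorescence ratio across a 100 second FLIPR read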
# OXTR agonist = human OXTR agonism; P30559; CHO-OTR cells, Fluo-8 calcium fluorescence; normalized: DMSO 0%, oxytocin 100%; activation, % at 3 µM; 320,000 compounds, 0.32% hits; AID 2435;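 active = activation above the mean of all tested compounds plus 3 SD, cutoff set per screening run, cut at about 20% in these data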;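 also: peak over basal fluorescence ratio from a 100 s FLIPR kinetic read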
# Target sequence (P30559 whole entry, looked up): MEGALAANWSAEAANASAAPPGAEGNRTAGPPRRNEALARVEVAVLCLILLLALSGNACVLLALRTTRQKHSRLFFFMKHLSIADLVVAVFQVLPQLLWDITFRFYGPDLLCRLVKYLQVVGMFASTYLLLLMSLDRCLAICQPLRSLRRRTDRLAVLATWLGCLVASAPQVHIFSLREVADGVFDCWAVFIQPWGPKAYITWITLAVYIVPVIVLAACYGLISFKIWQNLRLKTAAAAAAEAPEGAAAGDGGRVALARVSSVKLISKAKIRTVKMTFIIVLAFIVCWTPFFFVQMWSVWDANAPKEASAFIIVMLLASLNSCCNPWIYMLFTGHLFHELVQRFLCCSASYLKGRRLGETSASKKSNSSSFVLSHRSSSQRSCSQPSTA
# OXTR potentiate = potentiates the human oxytocin receptor response; P30559; CHO-OTR cells, Fluo-8 calcium fluorescence, potentiator mode; 0% = oxytocin EC15, 100% = EC100; activation, % at 3 µM; 320,000 compounds, 0.061% hits;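 active = activation above that plate's cutoff, the mean activation of tested compounds plus 3 SD, cut at about 6.6% in these data, passing the limit was not always enough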;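 also: 100% uses oxytocin at 75 nM as the full agonist control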
#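 System: human OTR in CHO cells; Also added: sub-maximal oxytocin, roughly EC15; Timing: compound 6 min at room temperature before oxytocin, 100 s read; Technique: Fluo-8 intracellular calcium fluorescence, ex 470-495, em 515-575 nm; Controls: oxytocin EC15 low and EC100 high; Replication: singlicate.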
# TRPML3 agonist = human mucolipin-3 channel agonism; HEK293 TRPML3-YFP, Fluo-8 calcium fluorescence; 100% = the carbachol control signal; Q8TDD5; 220,000 compounds, 0.29% hits; AID 1448; activation, % at 3 µM;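 active = activation above its plate's cutoff, the mean activation of the plate's test wells plus 3 SD, cut at about 12% in these data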;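 also: 0% = DMSO only wells and 100% = carbachol wells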
#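 system = HEK293 cells stably carrying human TRPML3-YFP | doses = one concentration, 3 µM nominal, 0.3% DMSO | timing = dye loading 1 h 37 °C then 30 min ambient, 125 s read | detection = Fluo-8 calcium dye fluorescence, ex 470-495, em 515-575 nm | benchmarks = high control carbachol 87 µM, low control DMSO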
# * marks the source's active call; other numbers are inactive results; nt = no result shown. Most compounds without a hit are left out; they make up all but 0.83% or so of the library.
SMILES,TRPN1 ag,CRFBP-R2 agonist,V1R ag counter,OXTR agonist,OXTR potentiate,TRPML3 agonist
Cc1nnc(NC(=O)c2sc3nc(-c4cccs4)cc(C(F)(F)F)c3c2N)s1,6.9,213.1*,43.6*,98.3*,-13.2,2.7
O=C(NNC(=O)c1ccc2[nH]c(=O)c(=O)[nH]c2c1)c1cccc(Br)c1,nt,-0.6,1.1,-0.6,-7.8,nt
CCN(CC)c1ccc2cc(C=O)c(=O)oc2c1,38.8*,308.9,88.0*,109.8*,-23.6,19.4*
N#C/C(=C\c1ccc(-c2ccc(F)cc2)o1)C(=O)Nc1nc(-c2cccs2)cs1,1.2,10.3,-0.1,-0.7,-9.8,0.2
CCn1cc(C(=O)NCCCN(CC(C)C)CC(C)C)c(=O)c2cc(S(=O)(=O)N(C)C3CCCCC3)ccc21,nt,76.4*,-0.7,-0.2,-5.4,nt
COc1ccc2ccccc2c1C(O)c1nccn1C (configuration not stated),-1.0,104.0*,6.3,8.6,-5.8,0.9
O=C(CN1C(=O)NC2(CCCCCCC2)C1=O)NCc1ccccc1,nt,-0.2,-0.3,-0.5,-6.4,nt
O=C(Nc1nnc(-c2ccccc2)o1)c1nc2ccccc2s1,nt,139.6*,83.1*,87.5*,-8.9,nt
CC(C)CN(C(=O)CCNC(=O)c1ccccc1Cl)C1CCS(=O)(=O)C1 (configuration not stated),nt,-0.9,0.4,-0.7,-2.5,nt
COc1ccccc1N1C(=O)C(Cl)=C(Nc2ccccc2O)C1=O,0.5,84.0*,nt,nt,nt,0.9
COc1ccc(CCNC(=O)Cn2cnc3sc(C)c(-c4ccc(F)cc4)c3c2=O)cc1OC,10.6,21.1,23.4*,19.8*,-35.6,5.9
CC(C)CC(=O)Nc1cc2c3c(c1)C(C)C(=O)N3CCC2 (configuration not stated),nt,-0.7,0.0,0.0,-4.4,nt
COc1ccccc1N1CCN(C2CCCN(C(=O)CCc3cnn(C)c3)C2)CC1 (configuration not stated),nt,-0.5,-0.1,-1.2,0.9,nt
COc1ccc(CNC[C@@H](CCCCN(C)Cc2ccc(OC)cc2)N2C[C@H](c3ccccc3)N(CCc3ccc(Cl)c(Cl)c3)C(=O)C2=O)cc1,1.0,-1.0,58.2*,28.5*,-15.6,0.6
C=CCN(CC=C)C(=O)C1c2ccccc2Oc2ccccc21,nt,0.9,nt,nt,nt,nt
CC1=[N+]([O-])C(C)(C)N(O)C1(C)C,0.1,152.1*,-0.1,0.4,-3.0,1.2
O=C(Nc1nnc(-c2cccs2)o1)c1cccc(C(F)(F)F)c1,21.3*,80.9*,17.6,-1.7,-8.6,0.9
Cc1nn(C)cc1C(C(=O)NC1CCCCC1)N(C(=O)Cc1cccs1)c1ccc(F)cc1 (configuration not stated),2.4,-2.6,1.4,-0.8,4.3,0.2
CCOc1ccc(NC(=O)CN(C)C(=O)C2CC(=O)N(c3cccc(SC)c3)C2)cc1OCC (configuration not stated),nt,-1.4,nt,nt,nt,nt
C#CCN(C[C@H]1[C@H](OC(=O)Nc2c(C)noc2C)[C@H](OC(=O)Nc2c(C)noc2C)C[C@H]2C(=O)N(c3ccccc3)C(=O)[C@@H]12)S(=O)(=O)c1ccc(C)cc1,nt,12.9,nt,nt,nt,nt
O=C(Nc1ccc(F)c(Cl)c1)Nc1ccc(Cl)cn1,0.5,-0.2,0.4,-0.2,-13.9,0.6
Cc1ccc(N(C)S(=O)(=O)c2cccc(C(=O)NCC(c3ccco3)N3CCCC3)c2)cc1 (configuration not stated),nt,0.2,1.3,1.9,-3.2,nt
CCN(CC)c1ccc2cc(C(C)=O)c(=O)oc2c1,8.6,361.5*,13.7,11.9,-17.4,10.4
COc1ccccc1NC(=O)c1sc2nc(Cc3ccccc3)cc(C(F)(F)F)c2c1N,-0.6,58.1*,1.3,0.6,6.0,1.1
Cc1ccc(S(=O)(=O)N2CCC(=O)N(C(COCc3ccc(C(F)(F)F)cc3)Cc3ccccc3)CC2)cc1 (configuration not stated),1.1,62.1*,3.5,-0.3,-13.3,0.4
SMILES,TRPN1 ag,CRFBP-R2 agonist,V1R ag counter,OXTR agonist,OXTR potentiate,TRPML3 agonist
Nc1nonc1C(=O)N/N=C/c1cc(Br)ccc1O,4.3,56.3*,6.8,7.7,-14.6,3.1
Cc1cc(/C=C2\NC(=S)N(C)C2=O)ccc1N1CCCC1,31.8*,282.6*,79.4*,69.3*,-19.5,12.1*
COc1ccc(NC(=O)CN(C)C(=O)c2ccc(-c3ccccc3Cl)o2)cc1,nt,-2.0,-0.3,-2.1,-3.8,nt
N#Cc1ccc(NC(=O)Nc2cccc(C#N)c2)cc1,22.7*,23.7,nt,nt,nt,12.4*
O=c1[nH]c2ccccc2nc1/C=C/c1ccc(O)cc1,3.7,104.4*,nt,nt,nt,2.6
Cc1cc(/C=C2/C(=O)N(C)C(=S)N2C)ccc1N1CCCC1,7.4,80.8*,29.4*,22.6*,-20.6,4.0
Cc1cc(C)c(S(=O)(=O)N/N=C/c2ccc3c(c2)OCO3)c(C)c1,nt,0.2,nt,nt,nt,nt
COc1ccc(-c2cc(CCC(=O)N3CCN(c4cc(C)ccc4C)CC3)[nH]n2)cc1,nt,-1.6,nt,nt,nt,nt
CCN(CC)C(=O)c1sc2nc(-c3cccs3)cc(-c3cccs3)c2c1N,-0.8,5.9,0.9,-0.3,-1.7,0.1
CC1Cc2cc(S(=O)(=O)N3CCC(C(=O)N4CCN(c5ccccc5F)CC4)CC3)ccc2N1C(=O)C1CC1 (configuration not stated),nt,1.1,10.5,5.2,-10.8,nt
COc1cc(NC(=O)CCl)ccc(=O)c1,nt,0.6,nt,nt,nt,nt
Cc1cccc(S(=O)(=O)C(C#N)c2nc3ccccc3nc2N2CCCC2)c1 (configuration not stated),1.4,64.0*,0.7,0.7,-18.9,1.9
CC1(C)C[C@H](O)[C@@]23C[C@@H](OC2=O)[C@]2(C)C(=CCC4[C@@]5(C)CC[C@H](O)C(C)(C)C5CC[C@]42C)[C@@H]3C1 (some centres not stated),nt,73.5*,1.9,5.9,-5.1,nt
O/C(=C\c1nc2ccccc2[nH]1)c1cccs1,nt,20.8,0.1,-0.7,-6.5,nt
Cc1ccc(C(OCC(O)CNCc2ccc(F)cc2)c2ccccc2)cc1 (configuration not stated),nt,4.0,12.4,12.9,-14.4,nt

# High-throughput results: PubChem, several laboratories
